Assay results as given in ChEMBL document CHEMBL1125281, “Identification and synthesis of a receptor binding site of human anaphylatoxin C5a” (J Med Chem, 1991).
Where a SMILES comes first, the peptide text is derived from it.

Assays:
[1] = biological target: T1, C5a anaphylatoxin chemotactic receptor 1 (Homo sapiens, UniProt P21730); experiment: Compound was tested for the inhibition of [125I]C5a binding to C5a anaphylatoxin chemotactic receptor in PMNL membranes; inactive; type: cell membranes
T1 sequence (P21730 whole entry): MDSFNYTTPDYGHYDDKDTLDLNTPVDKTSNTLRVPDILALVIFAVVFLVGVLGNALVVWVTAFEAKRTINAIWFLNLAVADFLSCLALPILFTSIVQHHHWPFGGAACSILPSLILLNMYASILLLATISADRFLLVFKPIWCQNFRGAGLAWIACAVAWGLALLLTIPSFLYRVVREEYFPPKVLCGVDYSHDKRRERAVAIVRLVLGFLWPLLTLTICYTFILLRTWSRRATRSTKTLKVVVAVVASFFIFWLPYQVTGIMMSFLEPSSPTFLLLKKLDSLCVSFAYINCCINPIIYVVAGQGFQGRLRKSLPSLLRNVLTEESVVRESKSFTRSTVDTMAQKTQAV

[2] = biological target: T1, C5a anaphylatoxin chemotactic receptor 1; experiment: Inhibition of [125I]C5a binding to C5a anaphylatoxin chemotactic receptor in PMNL intact cells; inactive; type: cell-based
In short: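 Intact human PMNL isolated from peripheral blood by one-step density centrifugation. Cells incubated 20 min at 23 °C with [125I]C5a (1 × 10⁻⁹ M), test peptide and protease inhibitors. Cells separated from free ligand by centrifugation through silicone oil at 10000g; pellet γ counts read.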

[3] = biological target: T1, C5a anaphylatoxin chemotactic receptor 1; experiment: Compound was tested for the inhibition of [125I]C5a binding to C5a anaphylatoxin chemotactic receptor binding to PMNL membranes.
[4] = biological target: T2, C5a anaphylatoxin chemotactic receptor 1 (Homo sapiens) (UniProt P21730); experiment: Compound was tested for the inhibition of [125I]C5a binding to C5a anaphylatoxin chemotactic receptor in PMNL membranes.; type: cell membranes; conditions: concentration not given here
T2 sequence (whole entry): T1 sequence (P21730 whole entry)

[5] = biological target: T2, C5a anaphylatoxin chemotactic receptor 1 (Homo sapiens); experiment: Compound was tested for the inhibition of [125I]C5a anaphylatoxin chemotactic receptor binding to PMNL intact cells at a concentration of 0.1-1 mM.; type: cell-based
[6] = biological target: T1, C5a anaphylatoxin chemotactic receptor 1; experiment: Inhibition of [125I]-C5a anaphylatoxin chemotactic receptor binding to PMNL membranes.
[7] = biological target: T1, C5a anaphylatoxin chemotactic receptor 1; experiment: Compound was tested for the inhibition of [125I]C5a anaphylatoxin chemotactic receptor binding to PMNL membranes at a concentration of 0.1-1 mM

Compound	Ki [2]	inhibition [5]	further results
CSCC[C@H](NC(=O)[C@H](CC(=O)O)NC(C)=O)C(=O)N[C@@H](CCC(N)=O)C(=O)N[C@@H](CC(C)C)C(=O)NCC(=O)N[C@@H](CCCN=C(N)N)C(=O)O (Ac-DMQLGR-OH)	Not Active	–	Ki [1]: Not Active
CC[C@H](C)[C@H](NC(C)=O)C(=O)N[C@@H](CO)C(=O)N[C@@H](Cc1c[nH]cn1)C(=O)N[C@@H](CCCCN)C(=O)N[C@@H](CC(=O)O)C(=O)N[C@@H](CCSC)C(=O)N[C@@H](CCC(N)=O)C(=O)N[C@@H](CC(C)C)C(=O)N[C@@H](CCCN=C(N)N)C(=O)NCC(=O)N[C@@H](CCCN=C(N)N)C(=O)O (Ac-ISHKDMQLRGR-OH)	Not Active	–	Ki [3]: 100 µM
CSCC[C@H](NC(=O)[C@H](CC(=O)O)NC(=O)[C@H](CCCCN)NC(C)=O)C(=O)N[C@@H](CCC(N)=O)C(=O)N[C@@H](CC(C)C)C(=O)NCC(=O)N[C@@H](CCCN=C(N)N)C(=O)O (Ac-KDMQLGR-OH)	Not Active	–	inhibition [4]: 30%
CC[C@H](C)[C@H](NC(=O)[C@H](CCSC)NC(C)=O)C(=O)N[C@@H](CCCCN)C(=O)N[C@@H](C)C(=O)N[C@@H](Cc1ccccc1)C(=O)N[C@H](C(=O)N[C@@H](CCC(=O)O)C(=O)N[C@@H](CCSC)C(=O)N[C@@H](CCSC)C(=O)N[C@H](C(=O)N[C@H](C(=O)N[C@@H](C)C(=O)N[C@@H](CO)C(=O)N[C@@H](CCC(N)=O)C(=O)N[C@@H](CC(C)C)C(=O)N[C@@H](CCCN=C(N)N)C(=O)N[C@@H](C)C(=O)N[C@@H](CC(N)=O)C(=O)N[C@H](C(=O)N[C@@H](CO)C(=O)N[C@@H](Cc1c[nH]cn1)C(=O)N[C@@H](CCCCN)C(=O)N[C@@H](CC(=O)O)C(=O)N[C@@H](CCSC)C(=O)N[C@@H](CCC(N)=O)C(=O)N[C@@H](CC(C)C)C(=O)NCC(=O)N[C@@H](CCCN=C(N)N)C(=O)O)[C@@H](C)CC)C(C)C)C(C)C)[C@@H](C)O (Ac-MIKAFTEMMVVASQLRANISHKDMQLGR-OH)	–	> 20%	Ki [6]: 100 µM
CC[C@H](C)[C@H](NC(=O)[C@H](CC(N)=O)NC(=O)[C@H](C)NC(=O)[C@H](CCCN=C(N)N)NC(=O)[C@H](CC(C)C)NC(=O)[C@H](CCC(N)=O)NC(=O)[C@H](CO)NC(=O)[C@H](C)NC(=O)[C@@H](NC(=O)[C@@H](NC(=O)[C@H](CCSC)NC(=O)[C@H](CCSC)NC(=O)[C@H](CCC(=O)O)NC(=O)[C@@H](NC(=O)[C@@H](N)Cc1ccccc1)[C@@H](C)O)C(C)C)C(C)C)C(=O)N[C@@H](CO)C(=O)N[C@@H](Cc1c[nH]cn1)C(=O)N[C@@H](CCCCN)C(=O)N[C@@H](CC(=O)O)C(=O)N[C@@H](CCSC)C(=O)N[C@@H](CCC(N)=O)C(=O)N[C@@H](CC(C)C)C(=O)NCC(=O)N[C@@H](CCCN=C(N)N)C(=O)O (H-FTEMMVVASQLRANISHKDMQLGR-OH)	–	> 20%	–
CC[C@H](C)[C@H](NC(=O)[C@H](CC(N)=O)NC(=O)[C@H](C)NC(=O)[C@H](CCCNC(=N)N)NC(=O)[C@H](CC(C)C)NC(=O)[C@H](CCC(N)=O)NC(=O)[C@@H](N)CO)C(=O)N[C@@H](CO)C(=O)N[C@@H](Cc1cnc[nH]1)C(=O)N[C@@H](CCCCN)C(=O)N[C@@H](CC(=O)O)C(=O)N[C@@H](CCSC)C(=O)N[C@@H](CCC(N)=O)C(=O)N[C@@H](CC(C)C)C(=O)NCC(=O)N[C@@H](CCCNC(=N)N)C(=O)O (H-SQLRANISHKDMQLGR-OH)	–	–	Ki [7]: 300 µM
